This is an account of results in ChEMBL document CHEMBL1154229 (Bioorg Med Chem Lett, 2009).

Data set [1] has as its target Cytochrome P450 3A4 (Homo sapiens, UniProt P08684). Briefly: Inhibition of CYP3A4. The format is ADME.
Data set [2] addresses Cytochrome P450 2D6 (Homo sapiens, UniProt P10635). Briefly: (§1) Inhibition of CYP2D6. The format is ADME.
Data set [3] addresses Cytochrome P450 2C9 (Homo sapiens, UniProt P11712). Nature of the data set: Inhibition of CYP2C9. The data set is classed as ADME.
In data set [4] the target is T1, Bifunctional epoxide hydrolase 2 (Rattus norvegicus, UniProt P80299).
T1 sequence (P80299 whole entry): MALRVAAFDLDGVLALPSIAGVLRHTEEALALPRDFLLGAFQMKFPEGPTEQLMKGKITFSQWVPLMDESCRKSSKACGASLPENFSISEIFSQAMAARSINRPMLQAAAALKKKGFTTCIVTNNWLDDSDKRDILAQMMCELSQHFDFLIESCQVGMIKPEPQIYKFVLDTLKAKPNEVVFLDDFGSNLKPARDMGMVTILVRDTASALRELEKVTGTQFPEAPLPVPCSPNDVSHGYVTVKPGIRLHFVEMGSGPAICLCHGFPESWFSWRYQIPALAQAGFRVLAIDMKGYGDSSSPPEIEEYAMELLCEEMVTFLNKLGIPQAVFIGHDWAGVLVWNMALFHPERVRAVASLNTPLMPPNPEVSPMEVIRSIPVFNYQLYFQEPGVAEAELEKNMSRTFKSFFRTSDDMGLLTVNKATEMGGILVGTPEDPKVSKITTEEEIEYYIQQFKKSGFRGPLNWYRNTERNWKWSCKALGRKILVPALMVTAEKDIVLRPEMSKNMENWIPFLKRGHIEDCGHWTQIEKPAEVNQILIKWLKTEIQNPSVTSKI
Nature of the data set: Inhibition of rat soluble epoxide hydrolase.

The target of data set [5] is T2, Bifunctional epoxide hydrolase 2 (Homo sapiens, UniProt P34913).
T2 sequence (P34913 whole entry): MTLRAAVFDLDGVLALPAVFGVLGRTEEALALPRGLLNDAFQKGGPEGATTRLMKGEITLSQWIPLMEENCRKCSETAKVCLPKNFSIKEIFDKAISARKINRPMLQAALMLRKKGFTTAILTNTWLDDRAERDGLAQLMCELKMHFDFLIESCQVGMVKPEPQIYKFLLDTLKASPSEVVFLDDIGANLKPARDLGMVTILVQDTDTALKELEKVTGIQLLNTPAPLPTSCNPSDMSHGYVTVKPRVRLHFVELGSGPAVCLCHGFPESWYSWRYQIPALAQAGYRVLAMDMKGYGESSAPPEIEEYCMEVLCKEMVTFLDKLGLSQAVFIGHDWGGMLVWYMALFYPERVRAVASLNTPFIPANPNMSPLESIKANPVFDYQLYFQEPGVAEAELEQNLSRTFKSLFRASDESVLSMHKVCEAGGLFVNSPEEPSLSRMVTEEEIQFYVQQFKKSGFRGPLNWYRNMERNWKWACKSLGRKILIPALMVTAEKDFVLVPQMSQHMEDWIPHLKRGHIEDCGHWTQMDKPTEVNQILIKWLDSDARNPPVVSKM
Nature of the data set: Inhibition of human soluble epoxide hydrolase in HEK293 cells assessed as DHET production. The data set is classed as cell-based. Summed up: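 Whole-cell 14,15-DHET production assay in HEK293 cells, run with or without 10% human serum. Values come from one or two experiments, each in triplicate, with repeats within 20%.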

Data set [6] has as its target T2, Bifunctional epoxide hydrolase 2. Nature of the data set: Inhibition of human soluble epoxide hydrolase.
The target in data set [7] is T3, Epoxide hydrolase 1 (Homo sapiens, UniProt P07099).
T3 sequence (P07099 whole entry): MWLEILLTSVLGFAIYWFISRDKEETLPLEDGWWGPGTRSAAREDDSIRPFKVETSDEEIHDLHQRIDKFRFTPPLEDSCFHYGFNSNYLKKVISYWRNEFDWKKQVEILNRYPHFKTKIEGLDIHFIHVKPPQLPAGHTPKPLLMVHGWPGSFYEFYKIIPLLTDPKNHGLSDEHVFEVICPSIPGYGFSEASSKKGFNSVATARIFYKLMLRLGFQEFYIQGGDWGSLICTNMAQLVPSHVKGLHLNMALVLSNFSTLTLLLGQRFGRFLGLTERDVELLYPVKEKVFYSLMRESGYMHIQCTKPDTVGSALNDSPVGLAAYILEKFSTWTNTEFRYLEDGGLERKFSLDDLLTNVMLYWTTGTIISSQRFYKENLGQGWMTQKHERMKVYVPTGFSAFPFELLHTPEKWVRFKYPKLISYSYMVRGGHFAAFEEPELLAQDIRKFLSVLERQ
Briefly: Inhibition of human microsomal epoxide hydrolase. A digest of the protocol: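 Human mEH used as the counterscreen enzyme. Values come from one or two experiments, each in triplicate, with repeats within 20%.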

The target in data set [8] is T4, Cytochrome P450 2C8 (Homo sapiens, UniProt P10632).
T4 sequence (P10632 whole entry): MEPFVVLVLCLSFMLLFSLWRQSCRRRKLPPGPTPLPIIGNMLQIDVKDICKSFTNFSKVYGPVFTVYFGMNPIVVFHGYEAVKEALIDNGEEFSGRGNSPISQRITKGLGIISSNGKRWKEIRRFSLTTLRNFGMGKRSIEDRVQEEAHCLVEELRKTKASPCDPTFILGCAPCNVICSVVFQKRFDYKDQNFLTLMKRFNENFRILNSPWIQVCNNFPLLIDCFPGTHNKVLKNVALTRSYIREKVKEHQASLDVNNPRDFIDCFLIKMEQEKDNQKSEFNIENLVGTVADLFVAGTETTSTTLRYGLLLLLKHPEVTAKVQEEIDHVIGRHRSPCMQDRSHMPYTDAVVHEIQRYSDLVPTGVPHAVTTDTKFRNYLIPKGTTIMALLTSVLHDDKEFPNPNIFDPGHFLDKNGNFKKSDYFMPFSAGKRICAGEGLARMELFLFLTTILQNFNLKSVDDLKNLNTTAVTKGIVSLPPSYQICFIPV
Nature of the data set: Inhibition of CYP2C8. The data set is classed as ADME.

Data set [9] has as its target Sodium channel protein type 5 subunit alpha (Homo sapiens, UniProt Q14524). Nature of the data set: Inhibition of Nav1.5 channel.
The subject of data set [10] is Rattus norvegicus. Nature of the data set: Antihypertensive activity in spontaneously hypertensive rat assessed as change in diastolic blood pressure at 50 mg/kg, po up to 8 hrs by telemetry method. Conditions: Artery. Set-up: dose 50 mg/kg. The format is functional, organism-based. A digest of the protocol:
(§2)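 Spontaneously hypertensive rats dosed orally at 50 mpk. Systolic and diastolic blood pressure, heart rate and pulse pressure recorded by telemetry over 8 h post dose.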

Data set [11] deals with Rattus norvegicus. Briefly: Antihypertensive activity in spontaneously hypertensive rat assessed as change in systolic blood pressure at 50 mg/kg, po up to 8 hrs by telemetry method. Particulars: Artery. The data set is classed as functional, organism-based. More on the design: dose 50 mg/kg. A digest of the protocol: as §2
For data set [12], the target named is CYP2D6 (Homo sapiens, UniProt P10635). The description is as §1. The format is ADME.
Data set [13] can be described thus: Inhibition of potassium channel IKr.
Data set [14] addresses L-type calcium channel. Briefly: Inhibition of calcium channel diltiazem binding site.
Data set [15] in a line: Clearance in rat at 1 mg/kg, iv and 2 mg/kg, po. The data set is classed as ADME, organism-based. Conditions: in vivo. A digest of the protocol: (§3)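 Rats dosed IV at 1 mg/kg (n = 2) and PO at 2 mg/kg (n = 3). Blood drug levels measured by LC/MS/MS after protein precipitation with acetonitrile.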
Data set [16] is described as follows: Bioavailability in rat at 1 mg/kg, iv and 2 mg/kg, po. The format is ADME, organism-based. Conditions: in vivo. Summed up:
as §3

The nature of data set [17]: Volume of distribution at steady state in rat at 1 mg/kg, iv and 2 mg/kg, po. The data set is classed as ADME, organism-based. Conditions: in vivo, read-out: Vdss. Summed up:
as §3

Data set [18] is described as follows: Half life in rat at 1 mg/kg, iv and 2 mg/kg, po. The data set is classed as ADME, organism-based. Conditions: in vivo. A digest of the protocol:
as §3

pIC50: −log10 of the molar value. Active and inactive are the calls of the source. The rule behind the calls is not given here.

Chain of Cytochrome P450 3A4 (P08684 whole entry): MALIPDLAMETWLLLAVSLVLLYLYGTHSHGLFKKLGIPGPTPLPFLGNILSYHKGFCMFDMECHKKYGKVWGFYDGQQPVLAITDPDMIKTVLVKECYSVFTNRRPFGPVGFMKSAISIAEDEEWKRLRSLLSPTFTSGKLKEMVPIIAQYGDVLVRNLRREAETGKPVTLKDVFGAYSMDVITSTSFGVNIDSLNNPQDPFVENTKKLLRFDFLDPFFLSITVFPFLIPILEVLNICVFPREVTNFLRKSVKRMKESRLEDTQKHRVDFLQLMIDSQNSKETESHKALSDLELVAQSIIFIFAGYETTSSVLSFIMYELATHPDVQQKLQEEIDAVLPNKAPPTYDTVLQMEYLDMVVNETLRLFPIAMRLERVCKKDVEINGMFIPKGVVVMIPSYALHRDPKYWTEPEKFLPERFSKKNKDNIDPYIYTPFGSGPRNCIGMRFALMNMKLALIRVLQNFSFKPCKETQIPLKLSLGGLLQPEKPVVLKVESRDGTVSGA
Chain of Cytochrome P450 2C9 (P11712 whole entry): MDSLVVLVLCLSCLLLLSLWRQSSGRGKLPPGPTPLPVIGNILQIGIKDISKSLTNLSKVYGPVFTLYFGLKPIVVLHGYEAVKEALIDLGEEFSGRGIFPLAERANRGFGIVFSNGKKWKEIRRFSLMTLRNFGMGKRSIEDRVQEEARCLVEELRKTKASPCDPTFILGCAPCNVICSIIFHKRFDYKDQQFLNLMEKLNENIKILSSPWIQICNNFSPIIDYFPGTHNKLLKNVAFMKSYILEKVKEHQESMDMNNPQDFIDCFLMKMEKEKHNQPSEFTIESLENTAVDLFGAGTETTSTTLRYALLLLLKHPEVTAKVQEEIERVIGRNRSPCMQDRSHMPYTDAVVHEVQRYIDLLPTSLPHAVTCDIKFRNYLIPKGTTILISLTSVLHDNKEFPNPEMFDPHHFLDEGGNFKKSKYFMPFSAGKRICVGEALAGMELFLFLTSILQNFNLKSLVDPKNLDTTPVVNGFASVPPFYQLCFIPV
Chain of CYP2D6 (P10635 whole entry): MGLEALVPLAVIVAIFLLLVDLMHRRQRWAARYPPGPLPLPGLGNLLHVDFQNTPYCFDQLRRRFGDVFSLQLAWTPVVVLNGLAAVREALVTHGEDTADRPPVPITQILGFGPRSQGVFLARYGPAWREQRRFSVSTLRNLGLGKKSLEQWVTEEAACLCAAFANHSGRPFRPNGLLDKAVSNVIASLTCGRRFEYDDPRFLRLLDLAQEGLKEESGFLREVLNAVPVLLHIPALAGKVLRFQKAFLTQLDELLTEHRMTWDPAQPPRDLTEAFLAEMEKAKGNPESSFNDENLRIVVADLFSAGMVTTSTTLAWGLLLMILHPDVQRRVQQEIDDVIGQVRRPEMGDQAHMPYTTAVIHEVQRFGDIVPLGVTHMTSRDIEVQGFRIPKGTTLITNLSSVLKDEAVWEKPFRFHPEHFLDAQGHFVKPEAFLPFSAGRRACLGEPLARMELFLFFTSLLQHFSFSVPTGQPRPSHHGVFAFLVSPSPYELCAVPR
Chain of Sodium channel protein type 5 subunit alpha (Q14524 whole entry): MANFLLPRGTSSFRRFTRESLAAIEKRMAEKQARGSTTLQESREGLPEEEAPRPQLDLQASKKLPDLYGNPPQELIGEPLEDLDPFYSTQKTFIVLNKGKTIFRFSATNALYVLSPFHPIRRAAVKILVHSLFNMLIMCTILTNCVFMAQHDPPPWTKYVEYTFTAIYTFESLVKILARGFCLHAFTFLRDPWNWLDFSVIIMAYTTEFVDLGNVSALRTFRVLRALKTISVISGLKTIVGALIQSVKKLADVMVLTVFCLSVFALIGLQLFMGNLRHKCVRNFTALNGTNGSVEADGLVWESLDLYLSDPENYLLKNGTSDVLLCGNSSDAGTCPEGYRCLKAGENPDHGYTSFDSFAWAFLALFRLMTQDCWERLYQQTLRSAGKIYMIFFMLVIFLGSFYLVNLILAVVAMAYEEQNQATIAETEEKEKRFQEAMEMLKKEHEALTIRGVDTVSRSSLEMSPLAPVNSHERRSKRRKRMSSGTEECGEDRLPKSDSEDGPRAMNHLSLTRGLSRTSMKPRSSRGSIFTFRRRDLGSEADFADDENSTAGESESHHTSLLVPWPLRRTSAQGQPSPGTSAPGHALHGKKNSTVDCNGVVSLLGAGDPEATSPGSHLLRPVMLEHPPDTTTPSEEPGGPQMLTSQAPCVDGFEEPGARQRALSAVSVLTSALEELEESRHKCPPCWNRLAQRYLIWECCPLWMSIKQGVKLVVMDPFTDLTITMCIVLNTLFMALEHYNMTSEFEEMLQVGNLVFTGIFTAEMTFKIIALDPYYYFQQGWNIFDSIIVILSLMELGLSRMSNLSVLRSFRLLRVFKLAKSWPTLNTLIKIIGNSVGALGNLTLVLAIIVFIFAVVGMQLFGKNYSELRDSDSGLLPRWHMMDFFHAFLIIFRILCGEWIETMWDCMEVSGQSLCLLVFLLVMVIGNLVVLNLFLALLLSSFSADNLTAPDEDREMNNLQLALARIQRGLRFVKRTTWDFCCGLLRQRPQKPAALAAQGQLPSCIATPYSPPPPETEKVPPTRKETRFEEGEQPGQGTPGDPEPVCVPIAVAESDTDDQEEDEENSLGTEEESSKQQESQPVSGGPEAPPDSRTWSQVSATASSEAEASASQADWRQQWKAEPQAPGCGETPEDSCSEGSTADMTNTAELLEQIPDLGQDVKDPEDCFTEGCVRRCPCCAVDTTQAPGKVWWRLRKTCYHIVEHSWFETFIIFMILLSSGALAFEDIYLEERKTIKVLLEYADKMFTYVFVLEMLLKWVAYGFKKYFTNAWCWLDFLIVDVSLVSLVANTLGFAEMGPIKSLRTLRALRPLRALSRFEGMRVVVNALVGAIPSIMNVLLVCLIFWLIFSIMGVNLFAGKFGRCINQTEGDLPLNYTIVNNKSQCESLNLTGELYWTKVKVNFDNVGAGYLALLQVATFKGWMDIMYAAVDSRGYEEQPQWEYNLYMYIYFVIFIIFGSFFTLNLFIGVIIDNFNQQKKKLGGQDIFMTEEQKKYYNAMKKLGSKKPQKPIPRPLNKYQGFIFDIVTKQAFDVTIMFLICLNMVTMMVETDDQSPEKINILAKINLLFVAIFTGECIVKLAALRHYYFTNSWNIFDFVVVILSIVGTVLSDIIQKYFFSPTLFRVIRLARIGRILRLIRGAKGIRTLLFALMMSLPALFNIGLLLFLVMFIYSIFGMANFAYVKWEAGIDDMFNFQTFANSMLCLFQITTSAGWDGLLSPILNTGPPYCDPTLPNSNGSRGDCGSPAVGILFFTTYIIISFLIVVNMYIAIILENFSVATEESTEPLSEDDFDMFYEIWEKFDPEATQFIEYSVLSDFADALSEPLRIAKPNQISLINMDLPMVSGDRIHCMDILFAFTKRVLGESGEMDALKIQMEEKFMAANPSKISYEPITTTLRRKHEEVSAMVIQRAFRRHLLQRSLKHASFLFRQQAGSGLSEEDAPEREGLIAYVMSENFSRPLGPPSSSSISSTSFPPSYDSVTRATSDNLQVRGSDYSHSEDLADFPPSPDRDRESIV
Chain of Cytochrome P450 2D6 (P10635 whole entry): as the sequence (P10635 whole entry) above

Turning to `O=C(O)CCC1(c2ccccc2)CCCN(C(=O)Nc2ccc(Cl)cc2)C1` (stereo in doubt) [listing 1 of 2 here], the pIC50 in [1] is under 4.00; in data set [2], under 4.00; in data set [3], under 4.00; in data set [4], 7.16; in data set [5], 8.70; in [6], 8.30. In addition, the pIC50 in data set [7] is under 4.00; in [8], 4.19; in data set [9] it was under 5.00.

For `O=C(O)CCC1(c2ccccc2)CCCN(C(=O)Nc2ccc(Cl)cc2)C1` (stereo in doubt) [listing 2 of 2 here], the result in [10] and in data set [11] was inactive.

With `CC1(c2ccccc2)CCCN(C(=O)NCCc2ccc3nc[nH]c3c2)C1` (stereo unspecified), the pIC50 in data set [1] was under 5.00; in data set [12] it was over 5.00; in data set [13], 4.89; in data set [3] it was over 5.00; in data set [4], 7.59; in data set [5], 7.89. The pIC50 in [6] is 7.54; in data set [7], under 4.00.

In the case of `CC1(c2ccccc2)CCCN(C(=O)NCCc2ccc(Cl)cc2)C1` (stereo unspecified), the pIC50 in data set [1] is over 5.00; in [12] it was over 5.00; in [13], 5.05; in data set [3], under 5.00; in data set [4], 8.30; in data set [6], 9.00. Further, the values for the pIC50 in [14] and in [7] were 5.70 and 4.27, respectively.

As to `CN(C)CCC1(c2ccccc2)CCCN(C(=O)Nc2ccc(Cl)cc2)C1` (stereo unspecified), the pIC50 in data set [1] was over 5.00; in [12], over 5.00; in data set [13], 6.52; in [3], under 5.00; in data set [4], 6.92; in data set [5], 8.89. Besides, the pIC50 in data set [6] was 7.92; in data set [14], 7.00; in data set [7] it was under 4.00; in [9], under 5.00. Further, the clearance in [15] was 59 mL/min/kg. In data set [16], this compound registered a bioavailability of 52%. In [17], the Vd turned out to be 1.4 L/kg. The same compound had a half-life in data set [18] of 39.6 min.
